# The list is not random: actives were taken first. Their share in the collection is about 2.9%.
# SENP7 block – SENP7 protease inhibitors, primary screen, biochemical, luminescence, uHTS; Sentrin-specific protease 7 (Homo sapiens), Q9BQF6; recombinant SENP7, Z-RLRGG-aminoluciferin luminescence, 40 min; inhibition, % at 5 µM; actives 1.5% (n = 330,000);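 active = inhibition above about 50% at the single test dose, limit read from the data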
# SENP8 block-1 – SENP8 protease inhibitors, primary screen, biochemical, luminescence; AID 2540, 2010; actives 1.2% (n = 330,000); inhibition, % at 10 µM; purified SENP8, Z-RLRGG-aminoluciferin cleavage; in the data active = inhibition above about 50%
# SENP1 FRET inh – human SENP1 catalytic domain inhibitors, primary screen, biochemical, FRET, uHTS; recombinant SENP1 catalytic domain, CyPet-SUMO1-YPet FRET cleavage; inhibition, % at 10 µM; actives 0.21% (n = 360,000);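 active = inhibition at least 30% at 10 µM, raw YFP signal under a set limit, fluorescence ratio 0.5 to 1.5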
#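 system = hSENP1 catalytic domain, recombinant | reagent = SFCypet-SUMO1-SFYpet substrate at 25 nM | doses = one dose per compound, 10 µM, 0.5% DMSO | incubation = enzyme reaction for 50 min at room temperature, dark | measured by = FRET, CFP and YFP emission | controls = no-enzyme low, enzyme-DMSO high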
# Apaf1 inhib – inhibitors of human Apaf-1 apoptosome, primary screen, biochemical, DEVD-Rh110 fluorescence, uHTS | Apoptotic protease-activating factor 1 (Homo sapiens), O14727 | reconstituted apoptosome caspase-3 activity | inhibition, % at 20 µM | actives 0.71% (n = 330,000); active = inhibition of at least 40% at 20 µM
#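 System – cell-free apoptosome with Apaf-1, procaspase-3 and caspase-9 · Buffer or medium – pH 7.5 Hepes buffer with CHAPS, BSA, DTT · Also added – cytochrome c with DEVD-Rh110 · Times – 30 min compound preincubation, 50 min activation, room temperature · Technique – Rh110 fluorescence intensity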
# SENP6 inh – SENP6 protease inhibitors, primary screen, biochemical, luminescence, uHTS | Sentrin-specific protease 6 (Homo sapiens), Q9GZR1 | Recombinant SENP6 catalytic domain, aminoluciferin luminescence | inhibition, % at 10 µM | actives 1.8% (n = 330,000) | AID 2599, 2010;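 active = inhibition above about 50% at the single tested dose, limit read from the data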
# Target sequence (Q9GZR1 628-1112 limits assumed): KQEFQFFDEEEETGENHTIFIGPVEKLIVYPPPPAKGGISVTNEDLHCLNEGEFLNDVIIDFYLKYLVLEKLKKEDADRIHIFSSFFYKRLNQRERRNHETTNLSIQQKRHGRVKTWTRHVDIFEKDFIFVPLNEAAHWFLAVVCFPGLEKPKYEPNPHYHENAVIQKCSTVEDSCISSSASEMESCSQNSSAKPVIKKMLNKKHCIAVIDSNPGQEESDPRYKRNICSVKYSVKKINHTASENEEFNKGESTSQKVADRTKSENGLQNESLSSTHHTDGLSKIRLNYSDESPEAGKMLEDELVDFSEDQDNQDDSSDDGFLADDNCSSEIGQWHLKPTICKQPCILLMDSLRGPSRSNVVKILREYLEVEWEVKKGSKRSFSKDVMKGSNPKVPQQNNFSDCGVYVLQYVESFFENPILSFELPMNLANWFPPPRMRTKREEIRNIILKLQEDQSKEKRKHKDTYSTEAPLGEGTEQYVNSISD
# SENP8 block-2 – human SENP8 protease inhibitors, primary screen, biochemical, fluorescence, Nedd8 protein substrate, uHTS. Sentrin-specific protease 8 (Homo sapiens), Q96LD8. recombinant SENP8. inhibition, % at 20 µM. actives 0.64% (n = 360,000). AID 602440, 2012; in the data active = inhibition mostly above about 40%, no sharp cut-off; inactive = mostly below about 27%
# SENP8 conf – SENP8 protease inhibitors, retest, confirmation, biochemical, luminescence, single concentration. shares compounds with SENP7 block. Recombinant SENP8, Z-RLRGG-aminoluciferin luminescence, 60 min. inhibition, % at 12.5 µM. actives 40% (n = 6,200). AID 488912, 2010;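 active = mean inhibition across replicates above about 50%, limit read from the data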
# SENP6 conf – SENP6 protease inhibitors, confirmation, biochemical, luminescence, single concentration. actives 58% (n = 6,200). AID 488915, 2010. shares compounds with SENP7 block. inhibition, % at 12.5 µM. recombinant SENP6, Z-RLRGG-aminoluciferin luminescence
# SENP7 confirm – SENP7 protease inhibitors, retest, confirmation, biochemical, luminescence, single concentration | shares compounds with SENP7 block | AID 488917, 2010 | actives 69% (n = 6,200) | recombinant SENP7, Z-RLRGG-aminoluciferin luminescence, 40 min | inhibition, % at 12.5 µM
# Casp3 SENP sel – caspase-3 protease inhibitors, confirmation, selectivity assay for SENP inhibitor project, biochemical, single concentration; shares compounds with SENP7 block; purified caspase-3, Z-DEVD-aminoluciferin luminescence, 60 min; inhibition, % at 12.5 µM; actives 60% (n = 6,200);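 active = mean inhibition above about 50%, limit read from the data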
# Target sequence (P42574 28-227 limits assumed): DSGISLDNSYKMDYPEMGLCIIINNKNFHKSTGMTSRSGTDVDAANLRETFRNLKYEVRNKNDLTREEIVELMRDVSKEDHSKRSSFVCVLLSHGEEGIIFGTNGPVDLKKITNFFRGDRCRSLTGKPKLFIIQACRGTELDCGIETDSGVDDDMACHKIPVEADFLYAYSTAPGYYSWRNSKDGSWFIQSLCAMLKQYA
# SENP luc ctr – counter-screen for SENP inhibitors: luminescence interference; inhibition, % at 12.5 µM; Pre-incubated SENP8/Z-RLRGG-aminoluciferin, luciferase luminescence interference; actives 39% (n = 6,200); AID 488919; shares compounds with SENP7 block;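 active = mean inhibition above about 50% when retested at one dose, limit read from the data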
# A number is an active result; – = inactive; · = no result shown.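 The calls were made as follows, unless noted: active = mean inhibition above about 50% in the one-dose retest (limit read from the data); inactive = the rest.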
SMILES,SENP7 block,SENP8 block-1,SENP1 FRET inh,Apaf1 inhib,SENP6 inh,SENP8 block-2,SENP8 conf,SENP6 conf,SENP7 confirm,Casp3 SENP sel,SENP luc ctr
O=C(O)c1ccc(/C=N/N2CCN(c3ccccc3)CC2)cc1,72.5,61.7,–,–,61.6,–,–,–,–,–,–
O=C(c1ccccc1)c1cc(-c2ccccc2)on1,101,97,–,–,99,–,–,101,104,99,94
O=C1/C(=C/N(C(=O)c2ccco2)c2ccc(Br)cc2)Sc2ccccc21,79.5,84.4,–,–,90.0,–,–,51.0,71.5,–,–
CC(C)CNC(=O)C1(C)CCCN1C(=O)CCc1cccs1 (centres undefined),·,·,–,·,·,–,·,·,·,·,·
O=C1/C(=C/c2ccccc2)CCC1C1CCCC1 (centres undefined),64,–,–,–,73,–,–,–,–,–,–
O=C(Nc1ccc2oc(-c3ccccc3Cl)nc2c1)c1ncn[nH]1,–,–,–,–,52.1,–,–,–,–,–,–
O=C1NC(c2cccc3ccccc23)Nc2ccccc21 (centres undefined),·,·,–,·,·,–,·,·,·,·,·
Cc1csc(NC(=O)c2cc(C)oc2C)n1,59,–,–,–,69,–,64,63,89,84,65
Cc1ccc(C(=O)/C=C/Nc2cccc(O)c2)cc1,–,88,–,–,93,–,–,93,100,77,78
Nc1nc(-c2cc(-c3ccccc3)no2)cs1,96,95,–,–,96,–,97,97,102,95,83
CN1/C(=C\C=C2/SC(=S)NC2=O)C(C)(C)c2ccccc21,–,–,–,–,–,–,·,·,·,·,·
CC1(C)CC(=O)C2=C(C1)Nc1ccccc1NC2c1ccc(F)c(F)c1 (centres undefined),–,–,–,–,–,–,·,·,·,·,·
CCOC(=O)[C@]12CCC=C1N(Cc1ccco1)C(=O)[C@H](CC(=O)NCCCN1CCCC1=O)C2,·,·,–,·,·,–,·,·,·,·,·
N/C(=N\OC(=O)c1cc([N+](=O)[O-])ccc1Cl)c1ccccn1,–,–,–,–,–,–,·,·,·,·,·
COc1ccc(/C=N/N2CCN(c3ccccc3)CC2)cc1Br,58.2,–,–,–,–,–,–,–,–,–,–
COc1ccc(COCC(O)CN2CCN(S(=O)(=O)c3c(F)cccc3F)CC2)cc1OC (centres undefined),·,·,–,·,·,–,·,·,·,·,·
COc1cccc(NC(=O)c2cc3ccccc3o/c2=N\O)c1,100,96,–,–,98,–,98,99,101,96,97
CCOc1ccc2c(c1)c(N=Nc1cccc(C(=O)O)c1)c(O)n2C,–,–,–,–,–,–,·,·,·,·,·
CCCCCCCCN1C(=O)[C@H](CC(=O)NCc2cccc(C(F)(F)F)c2)C[C@@]2(C(=O)OC)CCCCC=C12,·,·,–,·,·,–,·,·,·,·,·
CC(=O)COc1ccc2cc(-c3ccccc3)c(=O)oc2c1,–,–,–,–,–,–,·,·,·,·,·
CC(=O)NC(c1ccccc1)c1nc(-c2ccccc2)cs1 (centres undefined),·,·,–,·,·,–,·,·,·,·,·
Cc1ccc2oc(C(=O)Nc3nnc(C)s3)c(C)c2c1,59,–,–,–,–,–,–,–,–,–,–
O=C(/C=C/Nc1ccc(Br)cc1F)c1ccccc1,100,94,–,–,94,–,–,–,–,65,–
COc1ccccc1NC(=O)NC1(C(=O)NCC2CCCO2)CCCCC1 (centres undefined),–,–,–,–,–,–,·,·,·,·,·
CC1(C(=O)NC2CCCCCC2)CCN1C(=O)Cc1ccc(-c2ccccc2)cc1 (centres undefined),·,·,–,·,·,–,·,·,·,·,·
SMILES,SENP7 block,SENP8 block-1,SENP1 FRET inh,Apaf1 inhib,SENP6 inh,SENP8 block-2,SENP8 conf,SENP6 conf,SENP7 confirm,Casp3 SENP sel,SENP luc ctr
Cc1cc(NC(=O)c2ccco2)ccc1NC(=O)c1ccco1,–,–,–,–,–,–,·,·,·,·,·
COc1ccccc1NS(=O)(=O)c1cc(NC(=O)c2ccc(NC(C)=O)cc2)ccc1N1CCOCC1,·,·,–,·,·,–,·,·,·,·,·
COc1ccc(Cl)cc1S(=O)(=O)N1CCC(C(=O)NC2CC2)CC1,–,–,–,–,–,–,·,·,·,·,·
COc1ncccc1C(=O)Nc1c(-c2ccccc2)[nH][nH]c1=O,·,·,–,·,·,–,·,·,·,·,·
COc1cc2cc(C#N)c(SCC(=O)N3CCOCC3)nc2cc1OC,–,–,–,–,–,–,·,·,·,·,·
Cc1cc2nc(NC(=O)C3(C)CCN(C)C3)[nH]c2cc1C (centres undefined),·,·,–,·,·,–,·,·,·,·,·
COc1cc(/C=C2\SC(=S)N(Nc3ccccc3)C2=O)ccc1O,72,89,–,–,93,52,95,96,100,78,94
Cc1nc(-c2coc3cc(O)c(C)cc3c2=O)cs1,98,94,–,–,93,–,84,98,102,96,–
O=C(CCC1N=C2c3ccccc3N=C(SCc3ccc(F)cc3)N2C1=O)NCc1ccco1 (centres undefined),–,–,–,–,–,–,·,·,·,·,·
Cc1ccc(N=Nc2c(=O)[nH]n3c(=O)cc(C)[nH]c23)cc1,–,53.5,–,–,75.9,–,–,–,59.7,61.4,–
O=C(Nc1ccc(F)cc1F)c1ccc2c(=O)n3c(nc2c1)CCC3,61,–,–,–,64,–,–,52,80,86,–
COc1cc(NC(=O)n2ncc3cc(Cl)ccc32)cc(OC)c1,–,54,–,–,–,–,–,–,–,–,–

# High-throughput results: PubChem, Sanford-Burnham Center for Chemical Genomics
